Assay: Ratio of drug level in brain to blood in iv dosed mouse
Format: ADME, organism-based
Settings: brain/whole blood, read-out: BBR
Summary of the method: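 Brain/blood radioactivity ratio was taken from decay-corrected %ID/g tissue in whole brain and blood. Samples came from male Wister mice (30 g, 7 weeks) given the 11C tracer iv by tail vein (average 20 MBq/400 µL). Mice were sacrificed at 1–60 min after injection, three per time point.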

## CCOC(=O)C1=C[C@@H](OC(CC)CC)[C@H](N[11C](C)=O)[C@@H](N)C1
  Kp: 0.07

## CCC(CC)O[C@@H]1C=C(C(=O)O)C[C@H](N)[C@H]1N[11C](C)=O
  Kp: 0.06

Source: ChEMBL document CHEMBL1141484, “Radiosyntheses of two positron emission tomography probes: [11C]Oseltamivir and its active metabolite [11C]Ro 64-0802” (Bioorg Med Chem Lett, 2008)
